Inhibition and Stability data for 8 compounds are collected here from ChEMBL document CHEMBL5252656, “Cyclic Peptidic Furin Inhibitors Developed by Combinatorial Chemistry” (ACS Med Chem Lett, 2023).

Data set [1] deals with Furin (Homo sapiens) (UniProt P09958). The data set is described as follows: Inhibition of recombinant human furin using Pyr-Arg-Thr-Lys-Arg-AMC as substrate at 2.4 nM preincubated for 30 mins followed by substrate addition and measured for 40 mins by microplate reader method. The following applies: time 70.0 min.
Chain of Furin (Homo sapiens) (P09958 whole entry): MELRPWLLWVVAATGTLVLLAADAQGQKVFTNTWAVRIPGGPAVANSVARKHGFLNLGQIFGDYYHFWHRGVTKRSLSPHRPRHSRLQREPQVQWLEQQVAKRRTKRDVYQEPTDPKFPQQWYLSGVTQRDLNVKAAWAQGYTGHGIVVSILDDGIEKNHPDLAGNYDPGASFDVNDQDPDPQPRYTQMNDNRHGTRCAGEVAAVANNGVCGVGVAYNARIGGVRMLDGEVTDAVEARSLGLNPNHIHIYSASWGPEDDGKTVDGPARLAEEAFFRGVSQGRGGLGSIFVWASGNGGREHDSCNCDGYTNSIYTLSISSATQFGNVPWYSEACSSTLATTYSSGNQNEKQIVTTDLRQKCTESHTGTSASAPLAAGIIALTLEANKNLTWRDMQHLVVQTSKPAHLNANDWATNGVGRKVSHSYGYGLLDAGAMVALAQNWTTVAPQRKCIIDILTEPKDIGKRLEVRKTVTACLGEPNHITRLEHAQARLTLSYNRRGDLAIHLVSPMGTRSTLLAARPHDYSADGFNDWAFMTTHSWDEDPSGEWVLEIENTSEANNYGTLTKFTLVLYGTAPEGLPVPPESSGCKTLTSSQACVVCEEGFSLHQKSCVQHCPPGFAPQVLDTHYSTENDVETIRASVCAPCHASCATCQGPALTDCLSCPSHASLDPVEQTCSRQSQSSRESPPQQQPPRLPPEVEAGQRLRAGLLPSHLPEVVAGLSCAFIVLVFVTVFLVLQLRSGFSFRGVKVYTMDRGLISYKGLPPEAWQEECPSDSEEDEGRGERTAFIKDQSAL
Data set [2] has the same target. Put plainly: Inhibition of recombinant human furin using Pyr-Arg-Thr-Lys-Arg-AMC as substrate at 24 nM preincubated for 30 mins followed by substrate addition and measured for 40 mins by microplate reader method. The note with it: time 70.0 min.
For data set [3] the target is unchanged. The data set is described as follows: Inhibition of recombinant human furin using Pyr-Arg-Thr-Lys-Arg-AMC as substrate at 77 nM preincubated for 30 mins followed by substrate addition and measured for 40 mins by microplate reader method. The following applies: time 70.0 min.
Data set [4] addresses T1, Transmembrane protease serine 6 (Homo sapiens) (UniProt Q8IU80).
T1 sequence (whole entry): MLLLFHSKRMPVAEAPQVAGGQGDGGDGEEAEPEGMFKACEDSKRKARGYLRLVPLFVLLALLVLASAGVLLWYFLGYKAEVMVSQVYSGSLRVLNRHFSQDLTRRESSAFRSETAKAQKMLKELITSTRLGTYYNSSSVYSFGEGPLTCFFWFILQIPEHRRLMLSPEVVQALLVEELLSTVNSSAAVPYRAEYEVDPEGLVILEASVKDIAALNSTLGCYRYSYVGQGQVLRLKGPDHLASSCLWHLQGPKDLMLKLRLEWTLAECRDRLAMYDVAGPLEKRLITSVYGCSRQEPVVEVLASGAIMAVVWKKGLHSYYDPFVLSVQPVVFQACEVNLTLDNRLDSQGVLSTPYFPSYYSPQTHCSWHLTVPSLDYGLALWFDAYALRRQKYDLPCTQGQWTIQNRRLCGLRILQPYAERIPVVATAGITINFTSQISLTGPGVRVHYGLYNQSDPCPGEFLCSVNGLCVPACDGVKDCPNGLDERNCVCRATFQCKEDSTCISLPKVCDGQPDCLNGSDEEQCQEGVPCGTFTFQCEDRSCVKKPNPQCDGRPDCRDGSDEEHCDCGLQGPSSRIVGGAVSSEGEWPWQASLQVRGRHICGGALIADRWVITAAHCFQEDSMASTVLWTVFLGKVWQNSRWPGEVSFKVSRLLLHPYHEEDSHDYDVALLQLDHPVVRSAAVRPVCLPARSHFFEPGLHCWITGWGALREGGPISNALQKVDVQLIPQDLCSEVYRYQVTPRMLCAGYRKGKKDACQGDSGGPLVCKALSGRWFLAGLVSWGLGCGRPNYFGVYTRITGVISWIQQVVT
The data set is described as follows: Inhibition of recombinant human matriptase 2 using Boc-Gln-Ala-Arg-AMC as substrate at 3.85 to 385 nM preincubated for 30 mins followed by substrate addition and measured for 40 mins by microplate reader method. The note with it: dose 3.85-385 nM, time 70.0 min. Summed up:
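Recombinant human matriptase-2 (1.51 U/mL) in 50 mM Tris-Cl pH 8.3, 150 mM NaCl, 0.01% Triton X-100 was preincubated with compound 30 min at 37 °C. Boc-QAR-AMC (5 μM final) was then added; fluorescence (ex 380/em 450 nm) read ≥40 min. % inhibition vs no-inhibitor control.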

Data set [5] in a line: Stability in human serum assessed as parent compound remaining at 1.54 mM and measured after 24 hrs by RP-HPLC analysis. It counts as ADME, cell-free. Summed up:
(§1)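 Peptide stock (1.54 mM) was diluted 10-fold into human serum and held at 37 °C. Samples were taken at 0, 1, 2, 3, 5 and 24 h, precipitated with equal volume acetonitrile and centrifuged 10 min. Supernatant was analysed by RP-HPLC (C18, 10–90% B over 40 min) and MALDI-TOF MS.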

Data set [6] concerns the target Furin (Homo sapiens) (UniProt P09958). The data set is described as follows: Inhibition of human furin in human PANC-1 cells assessed as release of fluorescent AMC using Pyr-Arg-Thr-Arg-AMC as substrate preincubated for 30 mins followed by substrate addition by plate reader analysis. It counts as cell-based. Set-up: concentration or dose not given beside the values. In short, it runs like this: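 PANC-1 lysate (DMEM/10% FBS culture, protease-inhibitor cocktail extraction) was diluted 10-fold in 100 mM HEPES, 1 mM CaCl2, pH 7.5, then warmed 15 min at 37 °C. Peptide (100 μM final) was added for 30 min at 37 °C, then Pyr-RTR-AMC substrate (100 μM final). AMC release was monitored over time; % inhibition relative to no-inhibitor control.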

The target is the same in data set [7]. The data set is described as follows: Inhibition of human furin in human PANC-1 cells assessed as release of fluorescent AMC using Pyr-Arg-Thr-Arg-AMC as substrate preincubated for 10 mins in presence of SFTI-1 then incubation with ligand for 30 mins followed by substrate addition by plate reader analysis. The format is cell-based. The note with it: time 40.0 min. In short, it runs like this:
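PANC-1 cells grown in DMEM with 10% FBS and 1% P/S at 37 °C, 5% CO2. Cell lysate was prepared in protease inhibitor cocktail and diluted 10-fold in pH 7.5 HEPES/CaCl2 buffer. It was given SFTI-1 (100 μM final) for 10 min at 37 °C, then peptide (100 μM final) for 30 min, then Pyr-RTR-AMC (100 μM final). AMC release was followed; % inhibition vs no-inhibitor control.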

Data set [8] is described as follows: Stability in human serum assessed as parent compound remaining at 1.54 mM and measured after 24 hrs by MALDI-MS analysis. The format is ADME, cell-free. In short, it runs like this: as §1

Molecules are shown by their SMILES. The source made the active and inactive calls. The rule behind the calls is not given here. Bridge positions count the residues as written; N and C are the ends. Peptide text beside a SMILES is read from it.

Broadly, the inhibition is the relative decrease from the control value, in per cent.

With `CC[C@H](C)[C@@H]1NC(=O)[C@@H]2CCCN2C(=O)[C@@H]2CCCN2C(=O)[C@H]([C@@H](C)CC)NC(=O)[C@H](CO)NC(=O)[C@H](CCCCN)NC(=O)[C@H](CCCCN)NC(=O)[C@@H](NC(=O)[C@H](CCCNC(=N)N)NC(=O)[C@H](CCCNC(=N)N)NC(=O)[C@@H](N)CCCCN)CSSC[C@@H](C(=O)N[C@@H](Cc2ccccc2)C(N)=O)NC1=O` (H-KRRCKKSIPPICF-NH2; disulfide 4-12), the inhibition at Furin (Homo sapiens) [1] amounted to 66.5%; on Furin (Homo sapiens) [2], 3.98%; on Furin (Homo sapiens) [3] it was 0.1%.
The matching figures for `CC[C@H](C)[C@@H]1NC(=O)[C@@H]2CCCN2C(=O)[C@@H]2CCCN2C(=O)[C@H]([C@@H](C)CC)NC(=O)[C@H](CO)NC(=O)[C@H](CCCCN)NC(=O)[C@H](CCCCN)NC(=O)[C@@H](NC(=O)[C@H](CCCNC(=N)N)NC(=O)[C@@H](N)CCCNC(=N)N)CSSC[C@@H](C(=O)N[C@@H](Cc2ccccc2)C(N)=O)NC1=O` (H-RRCKKSIPPICF-NH2; disulfide 3-11): 63%, 6.02% and 0.2%.
For the compound `CC[C@H](C)[C@@H]1NC(=O)[C@@H]2CCCN2C(=O)[C@@H]2CCCN2C(=O)[C@H]([C@@H](C)CC)NC(=O)[C@H](CO)NC(=O)[C@H](CCCCN)NC(=O)[C@H](CCCCN)NC(=O)[C@@H](NC(=O)[C@H](CCCNC(=N)N)NC(=O)[C@H](CCCNC(=N)N)NC(=O)[C@@H](N)CCCNC(=N)N)CSSC[C@@H](C(=O)N[C@@H](Cc2ccccc2)C(N)=O)NC1=O` (H-RRRCKKSIPPICF-NH2; disulfide 4-12), the inhibition result in data set [4] is “inactive”. The Stability result in data set [5] and in data set [8] was “Stable” each time. In addition, the inhibition on Furin (Homo sapiens) [6] was 68.3%; at Furin (Homo sapiens) [7], 46.6%; on Furin (Homo sapiens) [1] it was 43.7%.
As to `CC[C@H](C)[C@@H]1NC(=O)[C@@H]2CCCN2C(=O)[C@@H]2CCCN2C(=O)[C@H]([C@@H](C)CC)NC(=O)[C@H](CO)NC(=O)[C@H](CCCCN)NC(=O)[C@H]([C@H](C)O)NC(=O)[C@@H]2CSSC[C@H](NC1=O)C(=O)N[C@@H](Cc1ccccc1)C(=O)N1CCC[C@H]1C(=O)N[C@H](C(=O)O)CC(=O)NC(=N)NCCC[C@@H](C(N)=O)C(=O)N2`, at Furin (Homo sapiens) [6], the inhibition is 98.4%.
In the case of `CC[C@H](C)[C@@H]1NC(=O)[C@@H]2CCCN2C(=O)[C@@H]2CCCN2C(=O)[C@H]([C@@H](C)CC)NC(=O)[C@H](CO)NC(=O)[C@H](CCCCN)NC(=O)[C@H](CCCCN)NC(=O)[C@@H]2CSSC[C@H](NC1=O)C(=O)N[C@@H](Cc1ccccc1)C(=O)N[C@@H](CCCCN)C(=O)N[C@@H](CCCNC(=N)N)C(=O)N[C@@H](CCCNC(=N)N)C(=O)N2` (cyclo(KRRCKKSIPPICF); disulfide 4-12), the inhibition result in data set [4] was “inactive”. In addition, the inhibition at Furin (Homo sapiens) [6] was determined as 64.8%; on Furin (Homo sapiens) [7] it was 45.9%; on Furin (Homo sapiens) [1], 40.2%.
The corresponding values for `CC[C@H](C)[C@@H]1NC(=O)[C@@H]2CCCN2C(=O)[C@@H]2CCCN2C(=O)[C@H]([C@@H](C)CC)NC(=O)[C@H](CO)NC(=O)[C@H](CCCCN)NC(=O)[C@H](CCCCN)NC(=O)[C@@H]2CSSC[C@H](NC1=O)C(=O)N[C@@H](Cc1ccccc1)C(=O)N[C@@H](CCCNC(=N)N)C(=O)N[C@@H](CCCNC(=N)N)C(=O)N[C@@H](CCCNC(=N)N)C(=O)N2` (cyclo(RRRCKKSIPPICF); disulfide 4-12) are “inactive”, 58.8%, 45.2% and 34.7%.
For the compound `CC[C@H](C)[C@@H]1NC(=O)[C@@H]2CCCN2C(=O)[C@@H]2CCCN2C(=O)[C@H]([C@@H](C)CC)NC(=O)[C@H](CO)NC(=O)[C@H](CCCCN)NC(=O)[C@H](CCCCN)NC(=O)[C@@H](NC(=O)[C@H](CCCNC(=N)N)NC(=O)[C@@H](N)CCCCN)CSSC[C@@H](C(=O)N[C@@H](Cc2ccccc2)C(N)=O)NC1=O` (H-KRCKKSIPPICF-NH2; disulfide 3-11), the inhibition entry in data set [4] was “inactive”. In addition, the Stability result in data set [5] and in data set [8] was “Stable” in each case. Moreover, the values for the inhibition at Furin (Homo sapiens) [6] and on Furin (Homo sapiens) [7] were 50.4% and 34.7%, respectively.
Turning to `CC[C@H](C)[C@@H]1NC(=O)[C@@H]2CCCN2C(=O)[C@@H]2CCCN2C(=O)[C@H]([C@@H](C)CC)NC(=O)[C@H](CO)NC(=O)[C@H](CCCCN)NC(=O)[C@H](CCCCN)NC(=O)[C@@H]2CSSC[C@H](NC1=O)C(=O)N[C@@H](Cc1ccccc1)C(=O)N[C@@H](CCCNC(=N)N)C(=O)N[C@@H](CCCNC(=N)N)C(=O)N2` (cyclo(CFRRCKKSIPPI); disulfide 1-5), the inhibition at Furin (Homo sapiens) [1] was determined as 97.2%; on Furin (Homo sapiens) [2], 46.1%; on Furin (Homo sapiens) [3] it was 3.72%.
